Data reported in ChEMBL document CHEMBL3352559, “Synthesis and pharmacological investigation of aralkyl diamine derivatives as potential triple reuptake inhibitors” (Eur J Med Chem, 2014).

Tests used:
[1] = Elimination half life in Sprague-Dawley rat at 2 mg/kg, po; type: ADME, organism-based; design: dose 2 mg/kg, route oral; details: in vivo, read-out: beta t1/2 (converted)
Homo sapiens [2] = species: Homo sapiens; experiment: Inhibition of GABA-gated chloride channel (unknown origin) at 10 uM by [35S]TBPS binding assay relative to control
Summary of the method: (§1)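 Outsourced CNS receptor panel (55 binding assays); compound tested at 10 μM in primary radioligand binding; specific binding inhibition expressed relative to control, with >50% inhibition taken as a significant effect.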

[3] = Mean residence time in Sprague-Dawley rat at 2 mg/kg, po; type: ADME, organism-based; design: dose 2 mg/kg, route oral; details: in vivo
[4] = target: Adrenergic receptor alpha-2 (Homo sapiens) (UniProt P08913+P18825+P18089); experiment: Displacement of [3H]-RX-821002 from alpha-2 adrenergic receptor (unknown origin) at 10 uM relative to control; type: protein assay
Summary of the method: (§2)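 Outsourced CNS panel of 55 receptor binding assays run by Cerep. Compound tested at 10 μM, the default primary-binding concentration, with inhibition expressed relative to control. Inhibition above 50% taken as a significant effect.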

[5] = Drug uptake in Sprague-Dawley rat plasma at 0.5 mg/kg iv after 0.50 hrs; type: ADME, organism-based; design: dose 0.5 mg/kg, route intravenous
Summary of the method: (§3)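 Male SD rats, fasted overnight until 6 h post-dose; single 0.5 mg/kg femoral-vein injection; blood drawn into heparin at 5, 15, 30 min, 1, 2 and 4 h; plasma stored at -40 °C; drug levels by LC/MS/MS; noncompartmental parameters.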

[6] = AUC (0 to time) in Sprague-Dawley rat at 0.5 mg/kg, iv; type: ADME, organism-based; design: dose 0.5 mg/kg, route intravenous; details: plasma
Summary of the method: (§4)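 Male SD rats, fasted overnight until 6 h post-dose. PO group received single 2 mg/kg with heparinized blood sampled at 5, 15, 30 min, 1, 2, 4, 8, 24 h. IV group received single 0.5 mg/kg via femoral vein with sampling at 5, 15, 30 min, 1, 2, 4 h. Plasma stored at -40 °C, quantified by LC/MS/MS; 24 rats per group.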

[7] = target: Sodium-dependent dopamine transporter (Homo sapiens, UniProt Q01959); experiment: Displacement of [3H]BTCP from human DAT at 10 uM relative to control; summary of the method: as §2
Rattus norvegicus [8] = experiment: Apparent volume of distribution during terminal phase in Sprague-Dawley rat at 0.5 mg/kg, iv; type: ADME, organism-based; design: dose 0.5 mg/kg, route intravenous; details: in vivo; summary of the method: as §4
Rattus norvegicus [9] = experiment: Toxicity in rat assessed as effect on locomotion at 20 mg/kg, po after 60 mins by spontaneous locomotor test; type: organism-based; design: dose 20 mg/kg, route oral; details: in vivo, 1 h
Summary of the method: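 Rats dosed orally at 20 mg/kg, with vehicle and venlafaxine 30 mg/kg PO as controls; 60 min later placed singly in novel 40×40×50 cm cages under dim light with sound attenuation; activity recorded automatically in 5 min bins over 30 min; mean ± SEM.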

[10] = Drug uptake in Sprague-Dawley rat plasma at 0.5 mg/kg iv after 0.25 hrs; type: ADME, organism-based; design: dose 0.5 mg/kg, route intravenous; summary of the method: as §3
Salmonella typhimurium [11] = experiment: Mutagenic activity in Salmonella typhimurium TA100 assessed as number of reversion mutation at 300 ug/plate; type: toxicity, organism-based; details: salmonella enterica subsp. enterica serovar typhimurium
Summary of the method: (§5)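 Ames reversion test in Salmonella typhimurium TA98 and TA100, with and without rat liver S9 metabolic activation. Compound was dissolved in DMSO and added at 3–5000 μg/plate. Each dose, vehicle and positive control was plated in triplicate, and revertant colonies were counted.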

[12] = AUC (0 to infinity) in Sprague-Dawley rat at 0.5 mg/kg, iv; type: ADME, organism-based; design: time infinity, dose 0.5 mg/kg, route intravenous; details: plasma; summary of the method: as §4
Salmonella typhimurium [13] = experiment: Mutagenic activity in Salmonella typhimurium TA98 assessed as number of reversion mutation at 100 ug/plate; type: toxicity, organism-based; details: salmonella enterica subsp. enterica serovar typhimurium; summary of the method: as §5
[14] = AUC (0 to infinity) in Sprague-Dawley rat at 2 mg/kg, po; type: ADME, organism-based; design: dose 2 mg/kg, route oral, time infinity; details: plasma; summary of the method: as §4
[15] = target: Mu-type opioid receptor (Homo sapiens) (UniProt P35372); experiment: Displacement of […] from human mu opioid receptor at 10 uM relative to control; summary of the method: as §2
Homo sapiens [16] = species: Homo sapiens; experiment: Inhibition of Na+ channel (unknown origin) at 10 uM by [3H]batrachotoxinin binding assay relative to control
Summary of the method: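 Radioligand binding was run at a contract laboratory as part of a 55-target CNS receptor panel. Test concentration was 10 μM. Inhibition of specific binding was expressed relative to control, and inhibition greater than 50% was taken as significant.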

[17] = target: Vasoactive intestinal polypeptide receptor 1 (Homo sapiens) (UniProt P32241); experiment: Displacement of [125I]VIP from human VPAC1 receptor at 10 uM relative to control; summary of the method: as §2
[18] = target: 5-hydroxytryptamine receptor 2A (Homo sapiens) (UniProt P28223); experiment: Displacement of [3H]ketanserin from human 5-HT2A receptor at 10 uM relative to control; summary of the method: as §1
[19] = target: Histamine H1 receptor (Homo sapiens) (UniProt P35367); experiment: Displacement of [3H]Pyrilamine from human histamine H1 receptor at 10 uM relative to control; summary of the method: as §2
[20] = target: 5-hydroxytryptamine receptor 3A (Homo sapiens) (UniProt P46098); experiment: Inhibition of human 5HT3 at 10 uM by […] binding assay relative to control; summary of the method: as §1
[21] = target: 5-hydroxytryptamine receptor 7 (Homo sapiens) (UniProt P34969); experiment: Displacement of [3H]LSD from human 5-HT7 receptor at 10 uM relative to control; summary of the method: as §2
[22] = target: Muscarinic acetylcholine receptor M2 (Homo sapiens) (UniProt P08172); experiment: Displacement of [3H]AF-DX 384 from human muscarinic M2 receptor at 10 uM relative to control; summary of the method: as §2
[23] = Ratio of drug level in Sprague-Dawley rat brain to plasma at 0.5 mg/kg iv after 0.25 hrs; type: ADME, organism-based; design: dose 0.5 mg/kg, route intravenous; details: read-out: BPR
Rattus norvegicus [24] = experiment: Antidepressant activity in rat assessed as reduction in immobility time at 5 mg/kg, po by forced swimming test relative to control; type: functional
Summary of the method: (§6)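 Male rats dosed orally at 5, 10 or 20 mg/kg alongside vehicle and venlafaxine 30 mg/kg PO groups. 1 h post-dose, each rat placed in a glass cylinder (40 cm × 18 cm) holding 15 cm of 25 ± 1 °C water. Immobility time recorded over a 6 min trial; significant main effects followed by post hoc Fisher's test.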

[25] = target: Muscarinic acetylcholine receptor M1 (Homo sapiens) (UniProt P11229); experiment: Displacement of [3H]pirenzepine from human muscarinic M1 receptor at 10 uM relative to control; summary of the method: as §1
[26] = target: 5-hydroxytryptamine receptor 5A (Homo sapiens) (UniProt P47898); experiment: Displacement of [3H]LSD from human 5-HT5A receptor at 10 uM relative to control; summary of the method: as §2
Salmonella typhimurium [27] = experiment: Mutagenic activity in Salmonella typhimurium TA100 assessed as number of reversion mutation at 1000 ug/plate; type: toxicity, organism-based; details: salmonella enterica subsp. enterica serovar typhimurium; summary of the method: as §5
[28] = Elimination half life in Sprague-Dawley rat at 0.5 mg/kg, iv; type: ADME, organism-based; design: dose 0.5 mg/kg, route intravenous; details: in vivo, read-out: beta t1/2 (converted); summary of the method: as §3
[29] = target: Melatonin receptor type 1A (Homo sapiens) (UniProt P48039); experiment: Displacement of 2-[125I]iodomelatonin from human melatonin MT1 receptor at 10 uM relative to control; summary of the method: as §2
[30] = target: 5-hydroxytryptamine receptor 1B (Homo sapiens) (UniProt P28222); experiment: Displacement of [125I]CYP from human 5-HT1B receptor at 10 uM relative to control; summary of the method: as §2
Rattus norvegicus [31] = experiment: Antidepressant activity in po dosed rat assessed as reduction in immobility time by forced swimming test; type: functional, organism-based; summary of the method: as §6
[32] = Acute toxicity in KM mouse assessed as survival at 450 mg/kg, po up to 14 days (reference value: 100%); type: organism-based; design: dose 450 mg/kg, route oral; details: in vivo

Chain of Muscarinic acetylcholine receptor M2 (Homo sapiens) (P08172 whole entry): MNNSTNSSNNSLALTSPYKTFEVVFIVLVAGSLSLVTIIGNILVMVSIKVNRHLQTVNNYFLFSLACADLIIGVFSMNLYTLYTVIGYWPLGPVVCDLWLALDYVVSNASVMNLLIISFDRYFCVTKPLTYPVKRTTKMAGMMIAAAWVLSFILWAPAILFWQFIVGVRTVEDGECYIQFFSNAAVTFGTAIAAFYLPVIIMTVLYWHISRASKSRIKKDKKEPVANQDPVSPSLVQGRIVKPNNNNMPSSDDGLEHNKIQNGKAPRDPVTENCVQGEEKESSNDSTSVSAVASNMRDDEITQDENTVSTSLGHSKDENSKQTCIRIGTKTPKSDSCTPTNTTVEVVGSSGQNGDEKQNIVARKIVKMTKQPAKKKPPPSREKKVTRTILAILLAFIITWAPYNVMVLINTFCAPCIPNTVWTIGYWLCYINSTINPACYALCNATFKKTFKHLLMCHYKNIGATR
Chain of 5-hydroxytryptamine receptor 5A (Homo sapiens) (P47898 whole entry): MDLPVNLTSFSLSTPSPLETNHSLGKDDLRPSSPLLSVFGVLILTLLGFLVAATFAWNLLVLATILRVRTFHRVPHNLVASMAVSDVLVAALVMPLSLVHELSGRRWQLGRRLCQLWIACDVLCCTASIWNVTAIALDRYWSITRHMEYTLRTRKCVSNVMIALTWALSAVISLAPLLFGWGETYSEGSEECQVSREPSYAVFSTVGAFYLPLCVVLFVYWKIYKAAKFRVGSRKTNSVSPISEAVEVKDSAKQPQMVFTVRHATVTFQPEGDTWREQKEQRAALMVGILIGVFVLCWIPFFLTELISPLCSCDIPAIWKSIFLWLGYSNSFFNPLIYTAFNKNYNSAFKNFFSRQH
Chain of Mu-type opioid receptor (Homo sapiens) (P35372 whole entry): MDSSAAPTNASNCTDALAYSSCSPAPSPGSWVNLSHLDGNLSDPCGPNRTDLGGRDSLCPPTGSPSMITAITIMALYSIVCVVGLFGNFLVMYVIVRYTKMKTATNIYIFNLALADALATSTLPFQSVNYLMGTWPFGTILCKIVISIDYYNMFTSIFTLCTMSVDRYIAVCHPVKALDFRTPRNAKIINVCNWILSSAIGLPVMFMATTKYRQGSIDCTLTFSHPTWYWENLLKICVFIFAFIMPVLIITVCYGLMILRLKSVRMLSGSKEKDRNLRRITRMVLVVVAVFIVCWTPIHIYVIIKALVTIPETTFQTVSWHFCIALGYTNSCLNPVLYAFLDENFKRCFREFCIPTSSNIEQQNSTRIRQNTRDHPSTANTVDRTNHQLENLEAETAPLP
Chain of Melatonin receptor type 1A (Homo sapiens) (P48039 whole entry): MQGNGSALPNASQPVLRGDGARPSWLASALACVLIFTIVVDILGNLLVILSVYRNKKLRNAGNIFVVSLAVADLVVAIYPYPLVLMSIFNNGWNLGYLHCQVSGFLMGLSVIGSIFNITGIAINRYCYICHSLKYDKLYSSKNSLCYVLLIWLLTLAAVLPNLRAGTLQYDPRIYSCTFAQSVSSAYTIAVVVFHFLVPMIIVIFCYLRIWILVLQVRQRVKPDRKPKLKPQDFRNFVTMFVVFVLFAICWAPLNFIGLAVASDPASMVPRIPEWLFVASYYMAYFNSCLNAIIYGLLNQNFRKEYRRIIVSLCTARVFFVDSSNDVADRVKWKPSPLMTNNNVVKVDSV
Chain of 5-hydroxytryptamine receptor 1B (Homo sapiens) (P28222 whole entry): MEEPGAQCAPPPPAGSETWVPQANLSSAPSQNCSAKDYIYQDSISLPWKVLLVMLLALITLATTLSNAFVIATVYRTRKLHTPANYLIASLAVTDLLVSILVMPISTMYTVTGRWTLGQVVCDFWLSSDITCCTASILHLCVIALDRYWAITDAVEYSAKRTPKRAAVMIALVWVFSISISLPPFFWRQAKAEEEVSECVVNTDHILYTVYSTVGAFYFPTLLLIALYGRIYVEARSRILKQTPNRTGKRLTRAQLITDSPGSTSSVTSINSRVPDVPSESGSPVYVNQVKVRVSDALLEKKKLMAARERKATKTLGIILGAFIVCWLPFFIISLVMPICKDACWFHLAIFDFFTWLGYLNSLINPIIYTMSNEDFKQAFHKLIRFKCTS
Chain of Sodium-dependent dopamine transporter (Q01959 whole entry): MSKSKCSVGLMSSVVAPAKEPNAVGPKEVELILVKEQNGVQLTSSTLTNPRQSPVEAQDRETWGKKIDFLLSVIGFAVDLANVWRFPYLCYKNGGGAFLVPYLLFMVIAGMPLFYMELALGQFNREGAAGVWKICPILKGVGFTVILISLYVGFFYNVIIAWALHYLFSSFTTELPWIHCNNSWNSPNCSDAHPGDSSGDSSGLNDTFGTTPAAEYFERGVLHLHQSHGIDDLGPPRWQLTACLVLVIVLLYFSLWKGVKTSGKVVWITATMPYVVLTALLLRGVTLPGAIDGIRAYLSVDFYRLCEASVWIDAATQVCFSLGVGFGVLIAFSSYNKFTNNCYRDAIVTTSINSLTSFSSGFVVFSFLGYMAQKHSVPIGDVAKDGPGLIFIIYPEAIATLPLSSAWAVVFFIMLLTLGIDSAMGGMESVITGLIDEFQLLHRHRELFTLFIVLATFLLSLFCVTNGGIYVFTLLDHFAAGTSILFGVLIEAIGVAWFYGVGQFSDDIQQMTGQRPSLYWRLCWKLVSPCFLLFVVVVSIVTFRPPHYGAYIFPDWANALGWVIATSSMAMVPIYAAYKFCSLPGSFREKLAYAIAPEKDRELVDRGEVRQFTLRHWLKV
Chain of Vasoactive intestinal polypeptide receptor 1 (Homo sapiens) (P32241 whole entry): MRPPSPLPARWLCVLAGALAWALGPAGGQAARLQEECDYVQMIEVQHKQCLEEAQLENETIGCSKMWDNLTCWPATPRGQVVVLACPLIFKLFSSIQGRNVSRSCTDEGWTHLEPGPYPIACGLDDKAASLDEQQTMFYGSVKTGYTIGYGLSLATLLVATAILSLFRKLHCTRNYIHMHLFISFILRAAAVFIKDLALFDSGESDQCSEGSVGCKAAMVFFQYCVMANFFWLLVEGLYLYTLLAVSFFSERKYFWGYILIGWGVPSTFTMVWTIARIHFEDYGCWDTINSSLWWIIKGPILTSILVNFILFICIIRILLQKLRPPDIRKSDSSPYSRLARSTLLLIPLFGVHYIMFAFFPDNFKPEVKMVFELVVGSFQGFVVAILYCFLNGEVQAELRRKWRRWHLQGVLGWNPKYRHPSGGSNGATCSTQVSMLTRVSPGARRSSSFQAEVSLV
Chain of 5-hydroxytryptamine receptor 7 (Homo sapiens) (P34969 whole entry): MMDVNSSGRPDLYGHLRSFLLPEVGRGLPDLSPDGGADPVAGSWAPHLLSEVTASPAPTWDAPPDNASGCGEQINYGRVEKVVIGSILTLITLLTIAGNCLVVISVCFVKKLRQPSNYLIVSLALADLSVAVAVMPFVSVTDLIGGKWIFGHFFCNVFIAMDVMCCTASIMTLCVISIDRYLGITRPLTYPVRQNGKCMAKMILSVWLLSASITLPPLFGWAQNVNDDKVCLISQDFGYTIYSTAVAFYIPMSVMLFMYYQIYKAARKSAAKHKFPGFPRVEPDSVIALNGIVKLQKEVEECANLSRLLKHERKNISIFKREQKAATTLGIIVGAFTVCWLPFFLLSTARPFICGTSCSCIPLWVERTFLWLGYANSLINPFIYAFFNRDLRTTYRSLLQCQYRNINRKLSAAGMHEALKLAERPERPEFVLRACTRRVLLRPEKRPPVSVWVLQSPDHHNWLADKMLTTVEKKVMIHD
Chain of 5-hydroxytryptamine receptor 3A (Homo sapiens) (P46098 whole entry): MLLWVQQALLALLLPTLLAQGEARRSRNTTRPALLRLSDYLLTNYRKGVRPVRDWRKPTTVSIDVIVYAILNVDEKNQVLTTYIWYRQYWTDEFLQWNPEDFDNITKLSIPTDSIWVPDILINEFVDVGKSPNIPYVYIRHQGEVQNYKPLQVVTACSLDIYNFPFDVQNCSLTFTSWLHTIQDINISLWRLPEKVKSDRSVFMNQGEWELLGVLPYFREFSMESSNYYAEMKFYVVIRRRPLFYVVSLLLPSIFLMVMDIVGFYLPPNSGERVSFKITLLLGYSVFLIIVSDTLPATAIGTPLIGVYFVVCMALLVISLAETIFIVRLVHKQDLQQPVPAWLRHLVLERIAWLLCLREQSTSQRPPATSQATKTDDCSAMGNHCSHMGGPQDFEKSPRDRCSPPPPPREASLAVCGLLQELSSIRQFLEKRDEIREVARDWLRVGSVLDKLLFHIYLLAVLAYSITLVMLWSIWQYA
Chain of Histamine H1 receptor (Homo sapiens) (P35367 whole entry): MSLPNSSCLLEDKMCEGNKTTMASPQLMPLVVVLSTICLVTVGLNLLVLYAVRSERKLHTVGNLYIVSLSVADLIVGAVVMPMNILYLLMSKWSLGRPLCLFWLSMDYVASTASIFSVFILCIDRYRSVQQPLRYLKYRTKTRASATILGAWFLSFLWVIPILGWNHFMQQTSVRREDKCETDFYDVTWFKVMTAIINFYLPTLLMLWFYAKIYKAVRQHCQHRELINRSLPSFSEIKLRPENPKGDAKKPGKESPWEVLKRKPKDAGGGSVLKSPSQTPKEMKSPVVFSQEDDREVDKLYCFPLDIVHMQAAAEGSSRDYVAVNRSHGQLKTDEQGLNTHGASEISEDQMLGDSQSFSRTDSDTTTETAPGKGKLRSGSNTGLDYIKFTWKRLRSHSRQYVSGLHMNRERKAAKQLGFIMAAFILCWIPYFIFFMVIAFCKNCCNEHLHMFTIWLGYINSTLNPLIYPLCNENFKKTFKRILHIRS
Chain of 5-hydroxytryptamine receptor 2A (Homo sapiens) (P28223 whole entry): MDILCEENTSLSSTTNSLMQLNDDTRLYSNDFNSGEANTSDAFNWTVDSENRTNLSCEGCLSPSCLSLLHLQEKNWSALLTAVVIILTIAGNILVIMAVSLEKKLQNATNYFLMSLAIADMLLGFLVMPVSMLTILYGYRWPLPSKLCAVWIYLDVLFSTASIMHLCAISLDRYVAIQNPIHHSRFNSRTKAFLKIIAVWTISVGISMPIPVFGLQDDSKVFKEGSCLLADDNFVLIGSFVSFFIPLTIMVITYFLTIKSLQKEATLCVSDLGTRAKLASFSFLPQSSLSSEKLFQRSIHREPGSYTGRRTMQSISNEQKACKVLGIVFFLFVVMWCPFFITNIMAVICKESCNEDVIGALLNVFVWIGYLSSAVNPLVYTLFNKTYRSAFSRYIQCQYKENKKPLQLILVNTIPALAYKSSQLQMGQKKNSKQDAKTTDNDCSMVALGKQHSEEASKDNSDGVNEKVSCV

Work on `CN(C)CCC(c1ccc(Cl)c(Cl)c1)N1CCOCC1` (configuration not stated) yielded a half-life [1] of 4.5 h, an inhibition (Homo sapiens [2]) of -2.3% and an MRT [3] of 3.05 h. For the same molecule, the inhibition [4] was 9.6%, the concentration at 0.5 h [5] was 44.5 ng/mL and the AUC [6] was 78.6 ng·h/mL. The inhibition [7] was 93.6%, the Vz/F (Rattus norvegicus [8]) was 8.3 L/kg and the Activity (Rattus norvegicus [9]) was “Non-toxic”. The concentration at 0.25 h [10] was 42 ng/mL, the Activity (Salmonella typhimurium [11]) was 93 and the AUC(0-inf) [12] was 83.7 ng·h/mL. For the same molecule, the Activity (Salmonella typhimurium [13]) was 41, the AUC(0-inf) [14] was 80 ng·h/mL and the inhibition [15] was 39.7%. The inhibition (Homo sapiens [16]) was 40.1%, the inhibition [17] was 2.2% and the inhibition [18] was 32.1%. The inhibition [19] was 22.7%, the inhibition [20] was -5.2% and the inhibition [21] was 8.9%. For the same molecule, the inhibition [22] was 17.7%, the Kp at 0.25 h [23] was 22 and the inhibition in vivo at 5 mg/kg (Rattus norvegicus [24]) was 31%. It also gave an inhibition [25] of 45.6%, an inhibition [26] of 1.4% and an Activity (Salmonella typhimurium [27]) of 87. It also gave a half-life [28] of 1 h, an inhibition [29] of -7.1% and an inhibition [30] of 0.7%. The inhibition (Rattus norvegicus [31]) was “Dose-dependent effect” and the survival at 336 h [32] was 100%.
